Measured values from different studies.
Each line is one published result; the experiments were not run side by side. pIC50: −log10 of the molar value.
SLC47A2: Multidrug and toxin extrusion protein 2 (SLC47A2, Homo sapiens, UniProt Q86VL8)
RARG: Retinoic acid receptor gamma (RARG, Homo sapiens, UniProt P13631)
murD: UDP-N-acetylmuramoylalanine--D-glutamate ligase (murD, Escherichia coli K-12, UniProt P14900)
PTPN7: Tyrosine-protein phosphatase non-receptor type 7 (PTPN7, Homo sapiens, UniProt P35236)
PDE8A: High affinity cAMP-specific and IBMX-insensitive 3',5'-cyclic phosphodiesterase 8A (PDE8A, Homo sapiens, UniProt O60658)
ALOX5: Polyunsaturated fatty acid 5-lipoxygenase (ALOX5, Homo sapiens, UniProt P09917)
HDAC8: Histone deacetylase 8 (HDAC8, Homo sapiens, UniProt Q9BY41)
BCKDK: Branched-chain alpha-ketoacid dehydrogenase kinase (BCKDK, Homo sapiens, UniProt O14874)
KAT2B: Histone acetyltransferase KAT2B (KAT2B, Homo sapiens, UniProt Q92831)
HDAC1: Histone deacetylase 1 (HDAC1, Homo sapiens, UniProt Q13547)
OPRM1: Mu-type opioid receptor (OPRM1, Homo sapiens, UniProt P35372)

SMILES	target	test	system	setting	pIC50
CN/C(=N/CCSCc1nc[nH]c1C)NC#N	SLC47A2	transporter uptake, inhibitor, radiometric	HEK293	5 min, pH 8.5	5.44
CSCC[C@H](NC(=O)[C@H](Cc1c[nH]c2ccccc12)NC(=O)CNC(=O)[C@H](Cc1ccc(O)cc1)NC(=O)[C@H](C)NC(=O)[C@@H](CCC(=O)O)NC(=O)CN1CCN(CC(=O)O)CCN(CC(=O)O)CCN(CC(=O)O)CC1)C(=O)N[C@@H](CC(=O)O)C(=O)N[C@@H](Cc1cccc2ccccc12)C(N)=O	Gastrin/cholecystokinin type B receptor (Rattus norvegicus, UniProt P30553)	ligand displacement, radioligand	–	–	8.72
CC(C)c1cccc2c(/C=C/c3ccccc3)cc(-c3ccc(-c4ccc(C(=O)O)cc4)[nH]3)nc12	RARG	reporter gene, antagonist	–	–	< 5.48
O=C(Nc1ccc(C=NNS(=O)(=O)c2ccc3ccccc3c2)cc1)c1ccccc1Br	murD	enzyme activity, inhibitor, absorbance	–	–	4.26
O=C(O)c1cc(O)c2c(c1)[C@H]([C@H]1c3cc(C(=O)O)cc(O)c3C(=O)c3c(O[C@@H]4O[C@H](CO)[C@@H](O)[C@H](O)[C@H]4O)cccc31)c1cccc(O[C@@H]3O[C@H](CO)[C@@H](O)[C@H](O)[C@H]3O)c1C2=O	PTPN7	enzyme activity, inhibitor, fluorescence	–	–	6.00
CCS(=O)(=O)N1CC(CC#N)(n2cc(-c3ncnc4[nH]ccc34)cn2)C1	SLC47A2	transporter uptake, inhibitor, radiometric	–	2 min	4.86
COc1ccc(C2=NN(C3CCCCCC3)C(=O)[C@@H]3CC=CC[C@H]23)cc1-c1ccc(C(N)=O)cc1 (relative stereo)	PDE8A	enzyme activity, inhibitor	–	–	< 5.00
CC/C=C\C/C=C\C/C=C\C/C=C\C/C=C\CCCC(=O)O	DNA polymerase (POLA1, Bos taurus, UniProt A0AAA9TD94)	enzyme activity, inhibitor	–	–	4.49
CNC(=O)c1cc2c(Oc3ccc(NC(=O)C4(C(=O)Nc5ccc(F)cc5)CC4)cc3)ccnc2cc1OC	Tyrosine-protein kinase Srms (SRMS, Homo sapiens, UniProt Q9H3Y6)	enzyme activity, inhibitor, radiometric	–	–	8.00
C=CC(=O)Nc1cc(Nc2nccc(Nc3cc(Cl)c(F)cc3C(C)(C)O)n2)c(OC)cc1N1CC[C@@H](N(C)C)C1	Cytochrome P450 2A6 (CYP2A6, Homo sapiens, UniProt P11509)	enzyme activity, inhibitor	human, liver microsomes	–	< 4.52
CCCCCc1cc(O)c(C/C=C(\C)CCC=C(C)C)c(O)c1	ALOX5	enzyme activity in cells, inhibitor	–	–	5.70
O=C1NC(=O)/C(=C/c2ccc(OCCNc3nc4c(cnn4C4CCCC4)c(=O)[nH]3)c(F)c2)S1	PDE8A	enzyme activity, inhibitor	–	–	6.70
COC(=O)[C@]1(O)C[C@@H](O)[C@@H](O)[C@H](OC(=O)/C=C/c2ccc(O)c(O)c2)C1	HDAC8	enzyme activity, inhibitor	–	–	5.09
CCCc1nc(C(C)(C)O)c(C(=O)O)n1Cc1ccc(-c2ccccc2-c2nnn[nH]2)cc1	BCKDK	enzyme activity, inhibitor	–	–	3.70
N[C@@H](CC(=O)N1CCN(C(c2ccc(F)cc2)c2ccc(F)cc2)CC1)C(=O)N1Cc2ccccc2C1	Dipeptidyl peptidase 8 (Homo sapiens, UniProt Q6V1X1)	enzyme activity, inhibitor	–	–	6.89
Cc1ccc(-c2cc(-c3ccc(-c4ccc(C(=O)O)cc4)[nH]3)nc3c(C(C)C)cccc23)cc1	RARG	reporter gene, antagonist	–	–	< 5.48
C=C(C)[C@@H]1CCC(C)=C[C@H]1c1c(O)cc(CCCCC)cc1O	ALOX5	enzyme activity in cells, inhibitor	–	–	< 5.00

SMILES	target	test	system	setting	pIC50
CCCCC(=O)N(Cc1ccc(-c2ccccc2-c2nnn[nH]2)cc1)[C@H](C(=O)O)C(C)C	BCKDK	enzyme activity, inhibitor	–	–	5.78
O=C(Nc1ccccc1C=NNS(=O)(=O)c1ccc2ccccc2c1)c1ccc([N+](=O)[O-])cc1	murD	enzyme activity, inhibitor, absorbance	–	–	4.37
CN1CCN(c2ccc(Nc3ncc4cc(C#N)c(=O)n(C5CCCC5)c4n3)cc2)CC1	TGF-beta receptor type-2 (TGFBR2, Homo sapiens, UniProt P37173)	enzyme activity, inhibitor	–	–	6.91
COc1cc(C[C@H]2C(=O)OC[C@@H]2Cc2ccc(OC)c(OC)c2)ccc1O	PDE8A	enzyme activity, inhibitor	–	–	< 4.70
O=c1cc(-c2ccc(O)c(O)c2)oc2cc(O)cc(O)c12	HDAC8	enzyme activity, inhibitor	–	–	5.16
CCCCCCCCCCCCCCCc1cccc(O)c1C(=O)O	KAT2B	enzyme activity, inhibitor, radiometric	–	–	< 3.70
COc1ccc(S(=O)(=O)ON=C2C=C(C)C(=O)C(C)=C2)cc1	KAT2B	enzyme activity, inhibitor, radiometric	–	–	4.46
C=C(C)[C@@H]1CCC(C)=C[C@H]1c1c(O)cc(CCC)cc1O	ALOX5	enzyme activity in cells, inhibitor	–	–	5.12
CCCC[C@H](NC(=O)[C@H](C)c1c(C)[nH]c2ccc(O)cc12)c1ncc(-c2cc3ccccc3nc2OC)[nH]1	HDAC1	enzyme activity, inhibitor	–	–	7.40
O=C(Nc1ccc(C=NNS(=O)(=O)c2ccc3ccccc3c2)cc1)c1ccccc1[N+](=O)[O-]	murD	enzyme activity, inhibitor, absorbance	–	–	4.35
CCCCc1nc(C)c(CC(=S)N(C)C)c(=O)n1Cc1ccc(-c2ccccc2-c2nnn[nH]2)cc1	BCKDK	enzyme activity, inhibitor	–	–	4.28
Cc1nccc2c1c(=O)n(C)c1cc(OC[C@@H](N)CC(C)C)c(C#N)cc21	OPRM1	cell-free assay	–	–	< 4.52
CCOCc1nc(O)c(-c2nnc(Cc3ccc(Cl)cn3)o2)c(O)c1-c1c(OC)cccc1OC	OPRM1	ligand displacement, radioligand	–	–	< 4.52
CC1=CC[C@H]2[C@@H]([C@@H]1CC[C@H]1[C@]3(C)CC[C@H](O)C(C)(C)O[C@H]3CC[C@]1(C)O)C(C)(C)CC[C@]2(C)O	ATP-dependent translocase ABCB1 (ABCB1, Homo sapiens, UniProt P08183)	transporter efflux, inhibitor, fluorescence	KB-V1	10 min	4.00 to 4.30
O=C(NO)c1ccc(NC(=O)C2(c3ccccc3)CCCC2)c(F)c1	HDAC1	enzyme activity, inhibitor	–	–	6.74
CCCCc1ncc(/C=C(\Cc2cccs2)C(=O)O)n1Cc1ccc(C(=O)O)cc1	BCKDK	enzyme activity, inhibitor	–	–	4.12
CN[C@H]1CC[C@@H](c2ccc(Cl)c(Cl)c2)c2ccccc21	PTPN7	enzyme activity, inhibitor, fluorescence	–	–	3.96
